The values below come from ChEMBL document CHEMBL4138312 (J Med Chem, 2018).

Data set [1] is described as follows: Half life in CD1 mouse at 3 mg/kg, iv by LC/MS/MS analysis. The data set is classed as ADME, organism-based. The following applies: in vivo. The essentials:
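Mouse pharmacokinetics after a single iv dose of 3 mg/kg in 10% HPbCD + 5% dextrose in WFI at pH 4. Plasma clearance, half-life and steady-state volume of distribution were derived.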

Data set [2] concerns the target T1, Tyrosine-protein kinase JAK1 (Homo sapiens, UniProt P23458). Nature of the data set: Inhibition of cytoplasmic recombinant human GST-tagged JAK1 (886 to 1154 residues) expressed in insect cells using FITC-C6-KKHTDDGYMPMSPGVA-NH as substrate after 10 mins by caliper assay. In short, it runs like this:
(§1)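 Biochemical kinase inhibition IC50 measured at 5 mM ATP. Values are the geometric mean of at least two independent experiments.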

The target of data set [3] is T2, Serine/threonine-protein kinase D1 (Homo sapiens) (UniProt Q15139).
T2 sequence (whole entry): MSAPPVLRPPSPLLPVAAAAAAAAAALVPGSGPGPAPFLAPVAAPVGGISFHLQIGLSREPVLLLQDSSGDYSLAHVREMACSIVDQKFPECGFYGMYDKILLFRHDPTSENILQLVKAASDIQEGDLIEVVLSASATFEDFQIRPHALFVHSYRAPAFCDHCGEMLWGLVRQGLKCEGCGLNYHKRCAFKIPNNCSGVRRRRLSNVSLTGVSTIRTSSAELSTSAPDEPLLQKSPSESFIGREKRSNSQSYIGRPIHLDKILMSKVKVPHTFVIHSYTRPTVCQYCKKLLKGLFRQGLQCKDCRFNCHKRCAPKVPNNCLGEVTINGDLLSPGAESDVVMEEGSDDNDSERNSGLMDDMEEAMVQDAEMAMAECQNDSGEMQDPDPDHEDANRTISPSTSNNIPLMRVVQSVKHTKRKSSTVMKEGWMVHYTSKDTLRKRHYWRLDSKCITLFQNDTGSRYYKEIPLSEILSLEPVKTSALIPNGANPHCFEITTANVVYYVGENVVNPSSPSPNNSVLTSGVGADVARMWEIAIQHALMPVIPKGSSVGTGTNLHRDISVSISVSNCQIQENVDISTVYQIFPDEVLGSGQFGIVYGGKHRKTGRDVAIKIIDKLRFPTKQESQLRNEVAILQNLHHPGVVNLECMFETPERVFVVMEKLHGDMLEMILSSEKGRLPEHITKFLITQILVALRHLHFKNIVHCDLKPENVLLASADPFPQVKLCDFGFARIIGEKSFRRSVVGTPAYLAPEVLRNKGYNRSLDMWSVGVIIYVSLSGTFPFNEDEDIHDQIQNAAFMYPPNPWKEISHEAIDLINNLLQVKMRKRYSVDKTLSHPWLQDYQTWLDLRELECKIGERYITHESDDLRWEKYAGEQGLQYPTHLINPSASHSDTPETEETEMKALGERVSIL
Nature of the data set: Inhibition of recombinant human full length GST-tagged PRKD1 expressed in baculovirus at 1 uM. In short, it runs like this: (§2)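 Kinase panel of 386 kinases, each screened at a single concentration of 1 μM.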

Data set [4] can be described thus: Oral bioavailability in CD1 mouse at 10 mg/kg administered via gavage by LC/MS/MS analysis. The data set is classed as ADME, organism-based. The following applies: in vivo. The essentials: (§3)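 Mouse pharmacokinetics after oral dosing at 10 or 50 mg/kg. The 10 mg/kg dose was given in 10% HPbCD + 5% dextrose in WFI at pH 4. The 50 mg/kg dose was given in 5% SBECD in WFI at pH 2. Plasma exposure (AUC), half-life and oral bioavailability were derived.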

Data set [5] deals with Non-receptor tyrosine-protein kinase TYK2 (Homo sapiens, UniProt P29597). Nature of the data set: Inhibition of recombinant human N-terminal GST-tagged TYK2 (871 to 1187 residues) expressed in baculovirus expression system using 5FAM-GEEPLYWSFPAKKK-NH2 as substrate after 10 mins by caliper assay. The essentials:
as §1

In data set [6] the target is Tyrosine-protein kinase JAK2 (Homo sapiens, UniProt O60674). Nature of the data set: Inhibition of recombinant human JAK2 (831 to 1132 residues) expressed in insect cells using 5FAM-GEEPLYWSFPAKKK-NH2 as substrate after 10 mins by caliper assay. The essentials: as §1
Data set [7] is described as follows: Half life in CD1 mouse at 10 mg/kg, po administered via gavage by LC/MS/MS analysis. The following applies: in vivo. Format: ADME, organism-based. In short, it runs like this: as §3
For data set [8], the target named is JAK2 (Homo sapiens, UniProt O60674). Nature of the data set: Inhibition of catalytic recombinant human GST-tagged JAK2 expressed in baculovirus at 1 uM. In short, it runs like this: as §2
Data set [9] has as its system Mus musculus. Nature of the data set: In vivo inhibition of JAK1 in tumors of human NCI-H1975 cells xenografted in NCr nude mouse assessed as decrease in STAT3 phosphorylation at 50 mg/kg, po after 2 hrs by ELISA. The data set is classed as functional, organism-based. The essentials:
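NCI-H1975 xenograft-bearing mice received single oral gavage doses of 1, 3, 10, 30, 50 or 100 mg/kg. Animals were sacrificed at 2 h, with an extra 6 h group at 50 mg/kg. Tumour pSTAT3 was measured as % inhibition, and plasma drug concentration was measured in parallel. Significance was tested by Student's t-test versus vehicle control.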
(In xenograft studies the graft and the host belong to different species.)

Data set [10] concerns the target T1, Tyrosine-protein kinase JAK1. Nature of the data set: Inhibition of cytoplasmic recombinant human GST-tagged JAK1 (886 to 1154 residues) expressed in baculovirus at 1 uM. In short, it runs like this:
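Single-concentration screen at 1 μM across a panel of 386 kinases to profile broad kinase selectivity.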

T1 sequence (P23458 whole entry, the tested form may be a part): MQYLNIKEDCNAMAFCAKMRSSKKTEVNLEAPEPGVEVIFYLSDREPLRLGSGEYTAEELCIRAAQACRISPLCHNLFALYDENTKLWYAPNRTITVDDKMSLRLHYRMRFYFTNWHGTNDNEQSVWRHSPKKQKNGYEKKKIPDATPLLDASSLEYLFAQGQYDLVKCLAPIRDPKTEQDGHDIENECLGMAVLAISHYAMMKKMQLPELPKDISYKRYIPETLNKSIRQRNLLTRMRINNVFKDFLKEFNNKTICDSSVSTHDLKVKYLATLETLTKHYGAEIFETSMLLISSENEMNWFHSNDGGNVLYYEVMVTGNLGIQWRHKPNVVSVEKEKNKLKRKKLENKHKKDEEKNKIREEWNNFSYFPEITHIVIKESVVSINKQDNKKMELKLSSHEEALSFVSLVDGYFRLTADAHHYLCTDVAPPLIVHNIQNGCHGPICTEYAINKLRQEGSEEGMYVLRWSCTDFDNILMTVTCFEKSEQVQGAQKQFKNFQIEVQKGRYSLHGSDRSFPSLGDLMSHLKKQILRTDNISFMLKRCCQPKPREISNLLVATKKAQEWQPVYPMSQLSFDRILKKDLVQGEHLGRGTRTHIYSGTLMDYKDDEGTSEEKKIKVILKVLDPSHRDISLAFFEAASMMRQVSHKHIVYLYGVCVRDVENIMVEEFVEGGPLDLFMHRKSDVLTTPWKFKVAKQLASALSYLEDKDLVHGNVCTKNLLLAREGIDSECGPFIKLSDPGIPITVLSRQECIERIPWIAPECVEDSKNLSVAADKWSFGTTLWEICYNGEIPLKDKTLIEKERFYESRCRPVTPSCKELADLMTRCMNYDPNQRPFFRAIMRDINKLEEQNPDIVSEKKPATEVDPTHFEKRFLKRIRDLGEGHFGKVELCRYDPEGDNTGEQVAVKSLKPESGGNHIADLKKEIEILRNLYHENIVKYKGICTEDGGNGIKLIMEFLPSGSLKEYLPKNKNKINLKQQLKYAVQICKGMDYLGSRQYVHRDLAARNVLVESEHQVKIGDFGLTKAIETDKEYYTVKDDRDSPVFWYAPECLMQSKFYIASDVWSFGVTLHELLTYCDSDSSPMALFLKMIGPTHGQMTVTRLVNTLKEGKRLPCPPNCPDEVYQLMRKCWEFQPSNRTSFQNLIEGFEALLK
Tyrosine-protein kinase JAK2, sequence (O60674 whole entry, the tested form may be a part): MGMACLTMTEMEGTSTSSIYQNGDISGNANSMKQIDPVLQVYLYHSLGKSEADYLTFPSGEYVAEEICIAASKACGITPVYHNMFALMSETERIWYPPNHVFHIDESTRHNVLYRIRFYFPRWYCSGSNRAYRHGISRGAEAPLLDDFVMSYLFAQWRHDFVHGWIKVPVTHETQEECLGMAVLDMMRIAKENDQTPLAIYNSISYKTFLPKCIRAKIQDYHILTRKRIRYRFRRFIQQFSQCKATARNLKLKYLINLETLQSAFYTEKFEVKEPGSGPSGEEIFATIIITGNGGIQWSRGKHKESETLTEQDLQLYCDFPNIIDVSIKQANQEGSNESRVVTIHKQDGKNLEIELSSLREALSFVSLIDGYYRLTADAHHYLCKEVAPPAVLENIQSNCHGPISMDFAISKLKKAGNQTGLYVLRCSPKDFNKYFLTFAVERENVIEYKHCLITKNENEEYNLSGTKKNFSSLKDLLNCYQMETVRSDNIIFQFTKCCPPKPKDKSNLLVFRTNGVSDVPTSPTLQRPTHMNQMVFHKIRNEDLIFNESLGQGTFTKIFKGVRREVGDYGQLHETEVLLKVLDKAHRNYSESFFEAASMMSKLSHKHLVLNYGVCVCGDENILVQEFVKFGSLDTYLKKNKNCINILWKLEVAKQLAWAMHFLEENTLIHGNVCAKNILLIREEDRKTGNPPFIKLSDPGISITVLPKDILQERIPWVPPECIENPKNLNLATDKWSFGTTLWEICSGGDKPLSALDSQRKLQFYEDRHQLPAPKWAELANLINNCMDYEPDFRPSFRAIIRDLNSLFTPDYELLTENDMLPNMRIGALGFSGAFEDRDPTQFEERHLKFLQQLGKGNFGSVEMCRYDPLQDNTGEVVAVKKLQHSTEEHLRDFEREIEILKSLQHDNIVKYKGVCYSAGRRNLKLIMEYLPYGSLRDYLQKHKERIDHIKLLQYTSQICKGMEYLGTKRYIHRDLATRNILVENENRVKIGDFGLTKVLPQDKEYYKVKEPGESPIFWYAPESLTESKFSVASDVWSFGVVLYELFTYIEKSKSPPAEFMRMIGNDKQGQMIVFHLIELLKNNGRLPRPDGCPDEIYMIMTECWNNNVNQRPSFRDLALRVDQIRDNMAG
JAK2, sequence (O60674 whole entry): as the sequence (O60674 whole entry, the tested form may be a part) above
Non-receptor tyrosine-protein kinase TYK2, sequence (P29597 whole entry, the tested form may be a part): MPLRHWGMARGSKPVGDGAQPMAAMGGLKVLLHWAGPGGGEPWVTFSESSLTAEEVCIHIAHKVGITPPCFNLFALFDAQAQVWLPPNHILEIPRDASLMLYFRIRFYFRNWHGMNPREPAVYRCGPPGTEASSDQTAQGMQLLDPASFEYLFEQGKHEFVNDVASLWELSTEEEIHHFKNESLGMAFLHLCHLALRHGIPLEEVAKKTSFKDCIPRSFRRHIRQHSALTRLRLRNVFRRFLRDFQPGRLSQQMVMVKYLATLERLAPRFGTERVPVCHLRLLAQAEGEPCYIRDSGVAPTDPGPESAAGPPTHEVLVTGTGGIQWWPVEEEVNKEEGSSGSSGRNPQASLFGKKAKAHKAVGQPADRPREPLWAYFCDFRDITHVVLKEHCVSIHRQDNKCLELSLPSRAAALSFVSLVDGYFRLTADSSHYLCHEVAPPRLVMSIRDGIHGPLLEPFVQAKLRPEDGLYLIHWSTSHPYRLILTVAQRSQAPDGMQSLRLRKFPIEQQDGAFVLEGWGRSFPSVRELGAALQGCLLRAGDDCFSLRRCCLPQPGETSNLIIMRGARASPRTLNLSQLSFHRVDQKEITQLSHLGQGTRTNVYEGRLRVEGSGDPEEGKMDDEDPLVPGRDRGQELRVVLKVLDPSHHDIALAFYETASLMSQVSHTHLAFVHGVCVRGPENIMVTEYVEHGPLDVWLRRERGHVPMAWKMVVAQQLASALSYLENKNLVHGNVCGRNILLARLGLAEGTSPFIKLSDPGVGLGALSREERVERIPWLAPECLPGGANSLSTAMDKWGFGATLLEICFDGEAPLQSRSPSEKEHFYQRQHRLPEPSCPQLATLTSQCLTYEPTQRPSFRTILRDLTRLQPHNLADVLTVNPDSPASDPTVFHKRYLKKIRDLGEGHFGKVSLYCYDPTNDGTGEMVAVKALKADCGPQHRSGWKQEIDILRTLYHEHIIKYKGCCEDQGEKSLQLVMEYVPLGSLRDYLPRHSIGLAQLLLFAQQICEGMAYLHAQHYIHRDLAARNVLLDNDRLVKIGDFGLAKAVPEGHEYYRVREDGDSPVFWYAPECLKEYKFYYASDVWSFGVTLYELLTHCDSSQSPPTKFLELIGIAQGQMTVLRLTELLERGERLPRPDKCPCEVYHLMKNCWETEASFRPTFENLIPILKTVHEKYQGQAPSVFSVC

The half-life is the time needed for the level to fall by half in the phase considered. Usually IC50 stands for the concentration that inhibits the measured activity by half. What is called inhibition is how much of the control response was suppressed. The term bioavailability denotes dose-corrected exposure relative to a reference, in per cent. Lower therefore signals little systemic uptake. Regarding `CC[C@@H](C)Nc1nc(Nc2cc(N3C[C@@H]4C[C@H]3CN4C)cnc2F)ncc1C`, the half-life is 2.4 h in [1] and 4.7 h in [7]. Further, the IC50 is 0.034 µM in [2], above 30 µM in data set [5] and above 30 µM in [6]. Besides, the inhibition in data set [3] was 73%; in data set [9], “Dose-dependent effect”; in data set [10], 100%. This molecule also showed a bioavailability in [4] of 30%. Also, the inhibition at 1 µM in [8] came out at 31%.
